Measurements published in ChEMBL document CHEMBL6134765, “Rapid identification of novel indolylarylsulfone derivatives as potent HIV-1 NNRTIs via miniaturized CuAAC click-chemistry-based combinatorial libraries” (RSC Med Chem, 2025).

What was measured:
[1] = biological target: Human immunodeficiency virus type 1 reverse transcriptase (Human immunodeficiency virus 1) (UniProt Q72547); assay: Inhibition of recombinant HIV-1 reverse transcriptase at 0.66 mM incubated for 1 hr by ELISA relative to control
Procedure, shortened: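 Each library compound was tested directly as the crude click mixture (diluted in DMSO to 2 mM per well) against HIV-1 RT at 0.66 mM, using an ELISA-based RT kit following the kit protocol. Blank controls held DMSO, TBTA, CuSO4·5H2O and sodium ascorbate. Inhibition is expressed as a percentage.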

[2] = system: Human immunodeficiency virus 1; assay: Antiviral activity against HIV-1 harboring RES056 mutant infected in human MT4 cells assessed as inhibition of virus induced cytotoxicity incubated for 5 days by spectrophometry based MTT assay; assay type: functional, organism-based; conditions: Human immunodeficiency virus 1, MT4, 120 h
Procedure, shortened: (§1)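 MT-4 cells (from Dr. N. Yamamoto, Yamaguchi University) infected with single-mutant (L100I, K103N, Y181C, Y188L, E138K) or double-mutant (F227L/V106A; RES056 = K103N/Y181C) HIV-1 strains. Protection against virus-induced cytotoxicity was read by the MTT method. EC50 is the concentration giving 50% protection of the cell cultures.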

[3] = Cytotoxicity against human MT4 cells assessed as reduction in cell viability incubated for 5 days by MTT assay; assay type: toxicity, cell-based; conditions: time 5 day
Procedure, shortened: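 Mock-infected MT-4 cultures were read by MTT for cell viability. CC50 is the concentration that reduces viability by 50%.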

[4] = system: Human immunodeficiency virus 1; assay: Antiviral activity against HIV-1 harboring Y181C mutant infected in human MT4 cells assessed as inhibition of virus induced cytotoxicity incubated for 5 days by spectrophometry based MTT assay; assay type: functional, organism-based; conditions: Human immunodeficiency virus 1, MT4, 120 h; procedure, shortened: as §1
[5] = system: Human immunodeficiency virus 1; assay: Antiviral activity against HIV-1 harboring E138K mutant infected in human MT4 cells assessed as inhibition of virus induced cytotoxicity incubated for 5 days by spectrophometry based MTT assay; assay type: functional, organism-based; conditions: Human immunodeficiency virus 1, MT4, 120 h; procedure, shortened: as §1
[6] = Selectivity index, ratio of CC50 for cytotoxicity against human MT4 cells to EC50 for antiviral activity against wild-type HIV-1 IIIB infected in human MT4 cells; assay type: toxicity, cell-based; conditions: read-out: Ratio CC50/EC50
Procedure, shortened: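 Selectivity index is calculated as CC50 (mock-infected MT-4, MTT) divided by EC50 (HIV-1 IIIB protection of MT-4, MTT).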

[7] = system: Human immunodeficiency virus 1; assay: Antiviral activity against HIV-1 harboring K103N mutant infected in human MT4 cells assessed as inhibition of virus induced cytotoxicity incubated for 5 days by spectrophometry based MTT assay; assay type: functional, organism-based; conditions: Human immunodeficiency virus 1, MT4, 120 h; procedure, shortened: as §1
[8] = system: Human immunodeficiency virus 1; assay: Antiviral activity against HIV-1 harboring F227L/V106A double mutant infected in human MT4 cells assessed as inhibition of virus induced cytotoxicity incubated for 5 days by spectrophometry based MTT assay; assay type: functional, organism-based; conditions: Human immunodeficiency virus 1, MT4, 120 h; procedure, shortened: as §1
[9] = system: Human immunodeficiency virus 1; assay: Antiviral activity against HIV-1 harboring L100I mutant infected in human MT4 cells assessed as inhibition of virus induced cytotoxicity incubated for 5 days by spectrophometry based MTT assay; assay type: functional, organism-based; conditions: Human immunodeficiency virus 1, MT4, 120 h; procedure, shortened: as §1
[10] = system: Human immunodeficiency virus 2; assay: Antiviral activity against HIV-2 ROD infected in human MT4 cells incubated for 5 days by spectrophotometry based MTT assay; assay type: functional, organism-based; conditions: Human immunodeficiency virus 2, ROD, MT4, 120 h
Procedure, shortened: (§2)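 MTT protection assay in MT-4 cells infected with HIV-1 IIIB or HIV-2 ROD. EC50 is the compound concentration giving 50% protection of the cultures against virus-induced cytotoxicity.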

[11] = system: Human immunodeficiency virus 1; assay: Antiviral activity against HIV-1 harboring Y188L mutant infected in human MT4 cells assessed as inhibition of virus induced cytotoxicity incubated for 5 days by spectrophometry based MTT assay; assay type: functional, organism-based; conditions: Human immunodeficiency virus 1, MT4, 120 h; procedure, shortened: as §1
[12] = system: Human immunodeficiency virus 1; assay: Antiviral activity against wild-type HIV-1 IIIB infected in human MT4 cells incubated for 5 days by spectrophometry based MTT assay; assay type: functional, organism-based; conditions: Human immunodeficiency virus 1, IIIB, MT4, 120 h; procedure, shortened: as §2

## Cc1cc(C)cc(S(=O)(=O)c2c(C(=O)NCc3cn(Cc4ccc5ccccc5c4)nn3)[nH]c3ccc(Cl)cc23)c1
[1]
  inhibition: < 85%

## Cc1cc(C)cc(S(=O)(=O)c2c(C(=O)NCc3cn(Cc4cccc([N+](=O)[O-])c4)nn3)[nH]c3ccc(Cl)cc23)c1
[2]
  EC50: > 216000 nM
[3]
  CC50 at 120 h: > 216000 nM
[4]
  EC50: 3040 nM
[5]
  EC50: 1300 nM
[6]
  selectivity ratio: > 939
[1]
  inhibition: > 85%
[7]
  EC50: 2840 nM
[8]
  EC50: 9410 nM
[9]
  EC50: 1900 nM
[10]
  EC50: > 216000 nM
[11]
  EC50: 152000 nM
[12]
  EC50: 230 nM

## Cc1cc(C)cc(S(=O)(=O)c2c(C(=O)NCc3cn(Cc4cccc(C#N)c4)nn3)[nH]c3ccc(Cl)cc23)c1
[2]
  EC50: > 166000 nM
[3]
  CC50 at 120 h: 166000 nM
[4]
  EC50: 1100 nM
[5]
  EC50: 350 nM
[6]
  selectivity ratio: 2680
[1]
  inhibition: > 85%
[7]
  EC50: 1240 nM
[8]
  EC50: 2960 nM
[9]
  EC50: 340 nM
[10]
  EC50: > 166000 nM
[11]
  EC50: > 35300 nM
[12]
  EC50: 62 nM

## CCOC(=O)Cn1cc(CNC(=O)c2[nH]c3ccc(Cl)cc3c2S(=O)(=O)c2cc(C)cc(C)c2)nn1
[2]
  EC50: 204000 nM
[3]
  CC50 at 120 h: > 236000 nM
[4]
  EC50: 630 nM
[5]
  EC50: 100 nM
[6]
  selectivity ratio: > 7330
[1]
  inhibition: > 85%
[7]
  EC50: 340 nM
[8]
  EC50: 1700 nM
[9]
  EC50: 170 nM
[10]
  EC50: 226000 nM
[11]
  EC50: 33400 nM
[12]
  EC50: 32 nM

## COC(=O)CCCn1cc(CNC(=O)c2[nH]c3ccc(Cl)cc3c2S(=O)(=O)c2cc(C)cc(C)c2)nn1
[2]
  EC50: > 206000 nM
[3]
  CC50 at 120 h: 206000 nM
[4]
  EC50: 580 nM
[5]
  EC50: 50 nM
[6]
  selectivity ratio: 5810
[1]
  inhibition: > 85%
[7]
  EC50: 510 nM
[8]
  EC50: 1660 nM
[9]
  EC50: 270 nM
[10]
  EC50: > 206000 nM
[11]
  EC50: 9040 nM
[12]
  EC50: 35 nM

## Cc1cc(C)cc(S(=O)(=O)c2c(C(=O)NCc3cn(CC(=O)N4CCCC4)nn3)[nH]c3ccc(Cl)cc23)c1
[1]
  inhibition: < 85%

## Cc1cc(C)cc(S(=O)(=O)c2c(C(=O)NCc3cn(CCc4ccsc4)nn3)[nH]c3ccc(Cl)cc23)c1
[1]
  inhibition: < 85%

## Cc1cc(C)cc(S(=O)(=O)c2c(C(=O)NCc3cn(CC(=O)Nc4ccc(S(C)(=O)=O)cc4)nn3)[nH]c3ccc(Cl)cc23)c1
[1]
  inhibition: < 85%

## Cc1cc(C)cc(S(=O)(=O)c2c(C(=O)NCc3cn(CCc4ccccc4)nn3)[nH]c3ccc(Cl)cc23)c1
[2]
  EC50: > 4690 nM
[3]
  CC50 at 120 h: 162000 nM
[4]
  EC50: 2510 nM
[5]
  EC50: 870 nM
[6]
  selectivity ratio: 1080
[1]
  inhibition: > 85%
[7]
  EC50: 540 nM
[8]
  EC50: 4330 nM
[9]
  EC50: 1000 nM
[10]
  EC50: > 4690 nM
[11]
  EC50: > 162000 nM
[12]
  EC50: 150 nM

## Cc1cc(C)cc(S(=O)(=O)c2c(C(=O)NCc3cn(-c4ccc(C(=O)O)cc4Cl)nn3)[nH]c3ccc(Cl)cc23)c1
[1]
  inhibition: < 85%

## Cc1cc(C)cc(S(=O)(=O)c2c(C(=O)NCc3cn(-c4ccc5c(c4)OCO5)nn3)[nH]c3ccc(Cl)cc23)c1
[1]
  inhibition: < 85%

## Cc1cc(C)cc(S(=O)(=O)c2c(C(=O)NCc3cn(Cc4ccccc4C#N)nn3)[nH]c3ccc(Cl)cc23)c1
[1]
  inhibition: < 85%

## Cc1cc(C)cc(S(=O)(=O)c2c(C(=O)NCc3cn(Cc4ccc([N+](=O)[O-])cc4)nn3)[nH]c3ccc(Cl)cc23)c1
[1]
  inhibition: < 85%

## Cc1cc(C)cc(S(=O)(=O)c2c(C(=O)NCc3cn(CC(=O)Nc4ccccc4)nn3)[nH]c3ccc(Cl)cc23)c1
[1]
  inhibition: < 85%

## Cc1cc(C)cc(S(=O)(=O)c2c(C(=O)NCc3cn(Cc4ccccc4C)nn3)[nH]c3ccc(Cl)cc23)c1
[1]
  inhibition: < 85%

## Nc1ccn([C@@H]2CS[C@H](CO)O2)c(=O)n1 [LAMIVUDINE]
[3]
  CC50 at 120 h: > 87200 nM
[6]
  selectivity ratio: > 17
[11]
  EC50: 3560 nM

## Cc1cc(C)cc(S(=O)(=O)c2c(C(=O)NCc3cn(Cc4ccc(Cl)cc4)nn3)[nH]c3ccc(Cl)cc23)c1
[1]
  inhibition: < 85%

## Cc1ccc(Cn2cc(CNC(=O)c3[nH]c4ccc(Cl)cc4c3S(=O)(=O)c3cc(C)cc(C)c3)nn2)cc1
[1]
  inhibition: < 85%

## COc1cccc(Cn2cc(CNC(=O)c3[nH]c4ccc(Cl)cc4c3S(=O)(=O)c3cc(C)cc(C)c3)nn2)c1
[1]
  inhibition: < 85%

## Cc1cc(C)cc(S(=O)(=O)c2c(C(=O)NCc3cn(Cc4ccccc4Cl)nn3)[nH]c3ccc(Cl)cc23)c1
[1]
  inhibition: < 85%

## Cc1cc(C)cc(S(=O)(=O)c2c(C(=O)NCc3cn(Cc4ccc(C(N)=O)cc4)nn3)[nH]c3ccc(Cl)cc23)c1
[1]
  inhibition: < 85%

## Cc1cc(C)cc(S(=O)(=O)c2c(C(=O)NCc3cn(CCN4C(=O)c5ccccc5C4=O)nn3)[nH]c3ccc(Cl)cc23)c1
[1]
  inhibition: < 85%

## Cc1cc(C)cc(S(=O)(=O)c2c(C(=O)NCc3cn(Cc4ccc(S(N)(=O)=O)cc4)nn3)[nH]c3ccc(Cl)cc23)c1
[1]
  inhibition: < 85%

## Cc1cc(C)cc(S(=O)(=O)c2c(C(=O)NCc3cn([C@H]4C[C@H](n5cc(C)c(=O)[nH]c5=O)O[C@@H]4CO)nn3)[nH]c3ccc(Cl)cc23)c1 (single isomer, unassigned)
[1]
  inhibition: < 85%

## Cc1cc(C)cc(S(=O)(=O)c2c(C(=O)NCc3cn(CC(=O)N4CCOCC4)nn3)[nH]c3ccc(Cl)cc23)c1
[1]
  inhibition: < 85%

## Cc1cc(C#N)cc(C)c1Oc1nc(Nc2ccc(C#N)cc2)nc(N)c1Br [ETRAVIRINE]
[2]
  EC50: 38 nM
[3]
  CC50 at 120 h: > 6330 nM
[6]
  selectivity ratio: > 1640
[8]
  EC50: 18 nM

## Cc1cc(C)cc(S(=O)(=O)c2c(C(=O)NCc3cn(Cc4ccc(C#N)cc4)nn3)[nH]c3ccc(Cl)cc23)c1
[1]
  inhibition: < 85%

## COC(=O)c1cccc(-n2cc(CNC(=O)c3[nH]c4ccc(Cl)cc4c3S(=O)(=O)c3cc(C)cc(C)c3)nn2)c1
[1]
  inhibition: < 85%

## Cc1cn([C@H]2C[C@H](N=[N+]=[N-])[C@@H](CO)O2)c(=O)[nH]c1=O [ZIDOVUDINE]
[2]
  EC50: 2 nM
[3]
  CC50 at 120 h: > 7480 nM
[6]
  selectivity ratio: > 397
[8]
  EC50: 9 nM
[12]
  EC50: 19 nM

## COc1ccccc1Cn1cc(CNC(=O)c2[nH]c3ccc(Cl)cc3c2S(=O)(=O)c2cc(C)cc(C)c2)nn1
[1]
  inhibition: < 85%

## Cc1cc(C)cc(S(=O)(=O)c2c(C(=O)NCc3cn(-c4ccc(C(=O)O)cc4)nn3)[nH]c3ccc(Cl)cc23)c1
[1]
  inhibition: < 85%

## Cc1cc(C)cc(S(=O)(=O)c2c(C(=O)NCc3cn(-c4cc5ccccc5s4)nn3)[nH]c3ccc(Cl)cc23)c1
[1]
  inhibition: < 85%

## Cc1cc(C)cc(S(=O)(=O)c2c(C(=O)NCc3cn(Cc4cccc(Cl)c4)nn3)[nH]c3ccc(Cl)cc23)c1
[1]
  inhibition: < 85%

## Cc1cccc(Cn2cc(CNC(=O)c3[nH]c4ccc(Cl)cc4c3S(=O)(=O)c3cc(C)cc(C)c3)nn2)c1
[1]
  inhibition: < 85%

## Cc1ccnc2c1NC(=O)c1cccnc1N2C1CC1 [NEVIRAPINE]
[2]
  EC50: > 15000 nM
[3]
  CC50 at 120 h: > 15000 nM
[6]
  selectivity ratio: > 92
[8]
  EC50: ≥ 5410 nM
[11]
  EC50: ≥ 7700 nM

## Cc1cc(C)cc(S(=O)(=O)c2c(C(=O)NCc3cn(CC(=O)NC4CC4)nn3)[nH]c3ccc(Cl)cc23)c1
[1]
  inhibition: < 85%
